From ChEMBL document CHEMBL1140903, “Reactions of functionalized sulfonamides: application to lowering the lipophilicity of cytosolic phospholipase A2alpha inhibitors” (J Med Chem, 2009) come the findings set out here.

pIC50: −log10 of the molar value.

The pIC50 is −log10 of the IC50, conventionally taken in molar units. Higher therefore signals a small IC50. By inhibition is commonly meant the change of the read-out against control, counted positive when it falls.

Assay [1] concerns Blood. The assay can be described thus: Inhibition of A23187-induced TBX2 release in Sprague-Dawley rat whole blood. It is filed as functional, tissue-based. Summed up:
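Rat whole blood is stimulated with calcium ionophore A23187, and thromboxane B2 is the read-out (cPLA2α- and COX-1-dependent). IC50 is taken from at least two runs, each run the mean of triplicate assays.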

For assay [2], the system named is Blood. The assay can be described thus: Inhibition of A23187-induced TBX2 release in human whole blood at 10 uM. It counts as functional.
Assay [3] concerns the target T1, Cytosolic phospholipase A2 (Homo sapiens, UniProt P47712).
T1 sequence (P47712 whole entry): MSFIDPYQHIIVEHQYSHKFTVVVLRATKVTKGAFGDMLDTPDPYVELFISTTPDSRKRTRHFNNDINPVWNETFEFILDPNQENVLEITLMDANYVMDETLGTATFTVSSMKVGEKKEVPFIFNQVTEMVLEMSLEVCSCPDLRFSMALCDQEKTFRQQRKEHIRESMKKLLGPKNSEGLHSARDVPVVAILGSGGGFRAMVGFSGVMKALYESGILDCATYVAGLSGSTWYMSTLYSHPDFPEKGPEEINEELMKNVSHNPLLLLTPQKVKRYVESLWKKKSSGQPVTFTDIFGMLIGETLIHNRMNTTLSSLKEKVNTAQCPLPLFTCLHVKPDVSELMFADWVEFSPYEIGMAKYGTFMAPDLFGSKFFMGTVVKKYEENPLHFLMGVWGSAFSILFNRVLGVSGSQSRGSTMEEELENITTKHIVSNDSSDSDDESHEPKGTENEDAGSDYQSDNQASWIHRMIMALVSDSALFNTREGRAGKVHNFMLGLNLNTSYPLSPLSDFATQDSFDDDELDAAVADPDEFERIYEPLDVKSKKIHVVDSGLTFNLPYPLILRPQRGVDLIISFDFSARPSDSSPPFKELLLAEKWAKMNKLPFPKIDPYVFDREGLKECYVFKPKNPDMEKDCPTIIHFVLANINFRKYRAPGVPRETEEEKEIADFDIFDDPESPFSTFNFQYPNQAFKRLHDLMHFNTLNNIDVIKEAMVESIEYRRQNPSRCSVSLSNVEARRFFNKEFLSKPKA
As to the kind of experiment: Inhibition of human cytosolic PLA2alpha by GLU micelle assay. The gist of the method:
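Purified human cPLA2α with the substrate 7-hydroxycoumarinyl-γ-linolenate (GLU), presented in micelles containing a high concentration of detergent and lipid. IC50 is taken from at least two runs, each run the mean of duplicate assays.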

For assay [4], the system named is MC9. As to the kind of experiment: Inhibition of IgE-specific antigen-induced PGF2-alpha release in mouse MC9 cells at 1.0 uM.
Assay [5] has as its system MC9. As to the kind of experiment: Inhibition of arachidonic acid-induced PGF2-alpha release in mouse MC9 cells at 1.0 uM.
In assay [6] the test system is MC9. The assay can be described thus: Inhibition of IgE-specific antigen-induced LBT4 release in mouse MC9 cells at 1.0 uM.

For the compound `O=C(O)c1ccc(OCCc2c(CCNS(=O)(=O)CCn3cnnn3)n(C(c3ccccc3)c3ccccc3)c3ccc(Cl)cc23)cc1`, the figures for the pIC50 in assay [1] and in assay [3] were 5.25 and 6.33, respectively. Also, the inhibition at 10 µM in assay [2] is < 25%. Moreover, the inhibition at 1 µM in assay [4] was 19%; in assay [5] it was -5%; in assay [6], 59%.
